Test [1] addresses Neuronal acetylcholine receptor; alpha3/beta4 (Rattus norvegicus, UniProt P04757+P12392). Description: Displacement of [3H]epibatidine from rat alpha3beta4 nAChR transfected in HEK293 cells after 2 hrs by beta-plate counting analysis. It counts as cell-based. The gist of the method: (§1)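 Cell lines KXα3β4R2 and KXα4β2R2 (rat receptors) were used. Membranes were prepared by homogenizing cells in 50 mM Tris pH 7.4 and centrifuging twice at 20000g. They were incubated 2 h at room temperature with 0.3 nM [3H]epibatidine plus test sample, then filtered on PEI-soaked glass fiber and counted. Nonspecific binding was defined by 1 µM AT-1001 or 0.1 µM epibatidine. Ki was obtained by Cheng–Prusoff; runs were in triplicate, at least twice.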
In general terms: In a radioligand displacement assay an active substance lowers the binding of a labelled ligand.

In test [2] the target is T1, Neuronal acetylcholine receptor; alpha4/beta2 (Rattus norvegicus, UniProt P09483+P12390). Description: Antagonist activity at rat alpha4beta2 nAChR transfected in HEK293 cells after 10 mins by fluorescence assay in presence of nicotine. The format is cell-based. The gist of the method: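 Transfected HEK cells were seeded at 4000/well the day before and loaded with blue membrane-potential dye in HBSS/20 mM HEPES pH 7.4 at 37 °C for 20 min. […] Fluorescence (ex 530, em 550–580) was recorded every 3 s for 120 s on a FlexStation.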
T1 sequence (P09483 whole entry): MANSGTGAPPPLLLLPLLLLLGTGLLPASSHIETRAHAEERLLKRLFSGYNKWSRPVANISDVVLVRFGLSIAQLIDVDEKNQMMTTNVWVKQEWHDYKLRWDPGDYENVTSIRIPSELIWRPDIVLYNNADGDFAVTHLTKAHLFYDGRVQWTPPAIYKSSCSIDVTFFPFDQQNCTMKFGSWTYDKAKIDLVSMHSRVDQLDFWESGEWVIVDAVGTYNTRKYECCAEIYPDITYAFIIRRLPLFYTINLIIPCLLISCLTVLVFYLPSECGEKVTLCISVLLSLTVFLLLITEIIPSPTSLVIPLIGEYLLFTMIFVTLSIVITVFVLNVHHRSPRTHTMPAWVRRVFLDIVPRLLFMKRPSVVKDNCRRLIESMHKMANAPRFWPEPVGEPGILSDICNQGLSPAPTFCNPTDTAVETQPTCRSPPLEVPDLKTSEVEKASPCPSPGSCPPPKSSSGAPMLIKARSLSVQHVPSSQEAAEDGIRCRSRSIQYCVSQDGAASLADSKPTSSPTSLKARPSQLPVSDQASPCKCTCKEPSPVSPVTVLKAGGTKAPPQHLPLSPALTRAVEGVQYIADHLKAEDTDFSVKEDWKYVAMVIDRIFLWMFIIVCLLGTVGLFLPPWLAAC
T1 sequence (P12390 whole entry): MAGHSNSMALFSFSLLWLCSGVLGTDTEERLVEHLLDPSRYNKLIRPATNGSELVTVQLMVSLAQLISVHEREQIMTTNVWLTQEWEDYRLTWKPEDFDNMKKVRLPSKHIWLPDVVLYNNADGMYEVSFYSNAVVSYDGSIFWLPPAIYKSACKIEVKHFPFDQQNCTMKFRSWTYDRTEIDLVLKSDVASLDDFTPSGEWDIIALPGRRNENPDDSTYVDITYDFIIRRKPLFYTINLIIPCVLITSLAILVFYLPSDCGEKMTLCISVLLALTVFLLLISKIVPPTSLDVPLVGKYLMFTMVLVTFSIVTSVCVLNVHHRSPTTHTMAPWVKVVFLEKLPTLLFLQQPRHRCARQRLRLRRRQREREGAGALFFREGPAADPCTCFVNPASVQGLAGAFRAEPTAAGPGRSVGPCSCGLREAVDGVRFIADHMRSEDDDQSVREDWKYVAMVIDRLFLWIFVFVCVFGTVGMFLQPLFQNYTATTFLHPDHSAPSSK

Test [3] addresses T1, Neuronal acetylcholine receptor; alpha4/beta2. Description: Displacement of [3H]epibatidine from rat alpha4beta2 nAChR transfected in HEK293 cells after 2 hrs by beta-plate counting analysis. The format is cell-based. The gist of the method:
as §1

Test [4] is filed under the species Rattus norvegicus. Description: Selectivity ratio of Ki for rat alpha3beta4 nAChR to Ki for rat alpha4beta2 nAChR. The gist of the method: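 Selectivity was calculated from [3H]epibatidine-binding Ki values as (Ki α3β4 − Ki α4β2)/Ki α4β2.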
For test [5], the system named is HEK293. Description: Selectivity ratio for rat alpha3beta4 nAChR transfected in HEK293 cells to rat alpha4beta2 nAChR transfected in HEK293 cells. The format is cell-based.

SMILES strings stand for the structures. Some results are limits rather than exact numbers.

The text below walks through data of ChEMBL document CHEMBL3108759, “Scaffold ranking and positional scanning utilized in the discovery of nAChR-selective compounds suitable for optimization studies” (J Med Chem, 2013).

The Ki is the equilibrium dissociation constant of an inhibitor or competing ligand from its target. A high value points to weaker binding. What is called IC50 is the concentration that inhibits the measured activity by half.

Chain of Neuronal acetylcholine receptor; alpha3/beta4 (P04757 whole entry): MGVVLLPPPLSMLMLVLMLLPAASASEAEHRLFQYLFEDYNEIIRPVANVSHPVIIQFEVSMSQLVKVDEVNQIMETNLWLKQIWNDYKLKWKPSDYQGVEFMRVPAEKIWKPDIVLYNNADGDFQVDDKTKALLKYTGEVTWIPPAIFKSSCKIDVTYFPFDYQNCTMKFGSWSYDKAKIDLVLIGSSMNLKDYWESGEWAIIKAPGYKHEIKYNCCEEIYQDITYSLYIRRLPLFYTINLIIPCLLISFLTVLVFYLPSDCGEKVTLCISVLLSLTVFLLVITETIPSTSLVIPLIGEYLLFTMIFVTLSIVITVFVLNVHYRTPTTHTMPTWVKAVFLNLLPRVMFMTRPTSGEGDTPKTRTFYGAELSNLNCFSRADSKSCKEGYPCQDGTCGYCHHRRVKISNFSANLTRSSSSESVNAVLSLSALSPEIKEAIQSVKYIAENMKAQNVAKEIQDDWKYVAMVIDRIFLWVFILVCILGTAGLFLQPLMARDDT
Chain of Neuronal acetylcholine receptor; alpha3/beta4 (P12392 whole entry): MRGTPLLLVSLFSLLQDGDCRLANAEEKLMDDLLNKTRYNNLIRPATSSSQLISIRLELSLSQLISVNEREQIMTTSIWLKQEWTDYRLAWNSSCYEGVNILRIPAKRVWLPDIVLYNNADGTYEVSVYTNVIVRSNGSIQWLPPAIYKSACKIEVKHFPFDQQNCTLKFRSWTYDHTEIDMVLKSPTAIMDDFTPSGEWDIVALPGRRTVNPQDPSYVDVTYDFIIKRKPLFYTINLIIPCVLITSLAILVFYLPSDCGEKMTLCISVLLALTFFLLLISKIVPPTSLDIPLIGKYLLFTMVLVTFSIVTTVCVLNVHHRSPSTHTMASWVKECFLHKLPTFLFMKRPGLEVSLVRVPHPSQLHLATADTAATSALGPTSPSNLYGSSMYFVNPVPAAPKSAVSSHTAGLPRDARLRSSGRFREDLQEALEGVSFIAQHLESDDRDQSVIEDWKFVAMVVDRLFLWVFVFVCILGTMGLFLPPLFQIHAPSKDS

`CC(C)(C)C1CCC(CN2C(=N)N(CCCC[C@H]3CN=C(N)N3CCc3cccnc3)C[C@@H]2Cc2ccccc2)CC1` (stereo partly specified): the Ki in test [1] was found to be 23.8 µM; in test [3], 0.323 µM. Moreover, the 50% inhibitory concentration (IC50) in test [2] came to 1.47 µM.

Turning to `CC(C)(C)C1CCC(CN2C(=N)N(CCCC[C@H]3CN=C(N)N3CCc3cccnc3)C[C@H]2CC2CCCCC2)CC1` (stereo partly specified), the figures for the Ki in test [1] and in test [3] were 59.7 µM and 0.34 µM, respectively. For the same compound, in test [2], the IC50 was 2.83 µM.

For the compound `CC(C)(C)C1CCC(CN2C(=N)N(CCCC[C@@H]3CNC(=N)N3CCc3cccnc3)C[C@H]2Cc2ccccc2)CC1` (stereo partly specified), the inhibition constant Ki in test [1] is 63.3 µM; in test [3] it was 0.307 µM. The half-inhibitory concentration (IC50) in test [2] turned out to be 3.02 µM. Further, in test [4], the Ratio Ki came to 206.

Turning to `CC(C)(C)C1CCC(CN2CCN(CCCC[C@H]3CNC(=N)N3CCc3cccnc3)C2=N)CC1` (stereo partly specified), the Ratio Ki in test [4] amounted to 64.

For the compound `CCCCCCCN1C(=N)NC[C@@H]1CCCCN1C[C@@H](Cc2ccccc2)N(CCc2cccc(Br)c2)C1=N`, the inhibition constant (Ki) in test [1] was determined as 14.4 µM; in test [3] it was 2.5 µM. Besides, the Selectivity ratio in test [5] worked out at 4.8.

As to `CC(C)CCCN1C(=N)NC[C@@H]1CCCCN1C[C@@H](Cc2ccccc2)N(CCc2cccc(Br)c2)C1=N`, the Ki in test [1] stood at 47.8 µM; in test [3], 2.6 µM. For the same compound, the Selectivity ratio in test [5] came out at 17.5.

As to `CO[C@H]1CC=C2CCN3CCC4=C(CC(=O)OC4)[C@]23C1`, the inhibitory constant (Ki) is more than 10 µM in test [1] and 0.485 µM in test [3]. In test [2], the 50% inhibitory concentration (IC50) came to 0.624 µM.

Turning to `N=C1NC[C@H](CCCCN2C[C@H](Cc3ccc4ccccc4c3)N(CCc3cccc(Br)c3)C2=N)N1CCc1ccc(Cl)c(Cl)c1`, the Selectivity ratio in test [5] came out at 0.8.

For the compound `CC(C)(C)C1CCC(CN2CCN(CCCC[C@@H]3CNC(=N)N3CCc3cccnc3)C2=N)CC1` (stereo partly specified), the Ki turned out to be 51.9 µM in test [1] and 2.22 µM in test [3]. In addition, the IC50 in test [2] turned out to be 2.95 µM. Also, the Ratio Ki in test [4] was determined as 23.

Consider `CC(C)(C)C1CCC(CN2CCN(CCCC[C@H]3CN=C(N)N3CCc3cccnc3)C2=N)CC1` (stereo partly specified), for which the inhibitory constant (Ki) was determined as 27.6 µM in test [1] and 0.433 µM in test [3]. In test [2], the IC50 was found to be 2.82 µM.

Consider `CC(C)(C)C1CCC(CN2C(=N)N(CCCC[C@H]3CNC(=N)N3CCc3cccnc3)C[C@@H]2CC2CCCCC2)CC1` (stereo partly specified), for which, in test [4], the Ratio Ki was found to be 128.

For `CC(C)CCCN1C(=N)NC[C@@H]1CCCCN1C[C@@H](Cc2ccccc2)N(CC2CCC(C(C)(C)C)CC2)C1=N` (stereo partly specified), the Selectivity ratio in test [5] is 28.5.

With `CC(C)(C)C1CCC(CN2C(=N)N(CCCC[C@H]3CNC(=N)N3CCc3cccnc3)C[C@H]2CC2CCCCC2)CC1` (stereo partly specified), in test [4], the Ratio Ki turned out to be 176.

With `CC(C)(C)C1CCC(CN2C(=N)N(CCCC[C@H]3CN=C(N)N3CCc3cccc(F)c3)C[C@H]2CC2CCCCC2)CC1` (stereo partly specified), the inhibition constant (Ki) in test [1] turned out to be 88.9 µM; in test [3], 3.73 µM. Moreover, the IC50 in test [2] worked out at 5.32 µM.

In the case of `CC(C)(C)C1CCC(CN2C(=N)N(CCCC[C@H]3CNC(=N)N3CCc3cccc(F)c3)C[C@H]2CC2CCCCC2)CC1` (stereo partly specified), in test [4], the Ratio Ki came out at 24. Besides, the Selectivity ratio in test [5] stood at 25.9.

Consider `CC(C)(C)C1CCC(CN2C(=N)N(CCCC[C@H]3CNC(=N)N3CCc3cccnc3)C[C@@H]2Cc2ccccc2)CC1` (stereo partly specified), for which the Ratio Ki in test [4] is 74.

`CC(C)(C)C1CCC(CN2C(=N)N(CCCC[C@@H]3CNC(=N)N3CCc3cccnc3)C[C@H]2CC2CCCCC2)CC1` (stereo partly specified): the Ki in test [1] was found to be 33.4 µM; in test [3], 0.257 µM. The concentration for half-maximal inhibition (IC50) in test [2] stood at 1.69 µM. Besides, the Ratio Ki in test [4] was determined as 130.

Turning to `N=C1NC[C@H](CCCCN2C[C@@H](Cc3ccccc3)N(CCc3cccc(Br)c3)C2=N)N1CCc1cccc(F)c1`, the Selectivity ratio in test [5] stood at 10.1.

On to `CC(C)(C)C1CCC(CN2C(=N)N(CCCC[C@H]3CN=C(N)N3CCc3cccnc3)C[C@@H]2CC2CCCCC2)CC1` (stereo partly specified), for which the Ki was found to be 78.1 µM in test [1] and 0.611 µM in test [3]. Besides, the concentration for half-maximal inhibition (IC50) in test [2] is 3.4 µM.

In the case of `N=C1NC[C@H](CCCCN2C[C@@H](CC3CCCCC3)N(CCc3cccc(Br)c3)C2=N)N1CCc1cccc(F)c1`, the Selectivity ratio in test [5] came to 4.8.
